In paper PMC6055826 (Chemistry (Weinheim an Der Bergstrasse, Germany), 2018):

Tests used:
Hydrolytic stability = assay type: physicochemical; conditions: for Recovery [%] (pH): 24 hours with stirring
How it was run: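 Test compound stirred for 24 hours in buffer at each of three pH values: pH 1 in HCl buffer, pH 7 in phosphate-buffered saline, and pH 10 in sodium borate buffer. Stability expressed as recovery of test compound.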

[1] = Metabolic stability assay, pooled human liver microsomes; assay type: in vitro ADME; conditions: predicted maximum oral bioavailability
How it was run: (§1)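 Metabolic stability measured in vitro in pooled liver microsomes (human, rat or mouse) or freshly harvested rat hepatocytes.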

[2] = Metabolic stability assay, pooled rat liver microsomes; assay type: in vitro ADME; conditions: predicted maximum oral bioavailability
How it was run: as §1

[3] = Metabolic stability assay, pooled mouse liver microsomes; assay type: in vitro ADME; conditions: predicted maximum oral bioavailability
How it was run: as §1

[4] = tested on: freshly harvested rat hepatocytes (rHep); experiment: Metabolic stability assay, freshly harvested rat hepatocytes; assay type: in vitro ADME; conditions: predicted maximum oral bioavailability
How it was run: as §1

[5] = Bidirectional Caco2 permeability assay, 24-well format; assay type: in vitro ADME; conditions: human, Caco-2
How it was run: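 Caco-2 monolayers run bidirectionally in a 24-well format, measuring apparent permeability both apical-to-basolateral (A-B) and basolateral-to-apical (B-A). Efflux ratio calculated as Papp B-A divided by Papp A-B.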

[6] = logD by reversed-phase HPLC; assay type: physicochemical; conditions: pH 7.5
[7] = pH 7 (phosphate-buffered saline)

Row | SMILES | Recovery [%] (pH) (Hydrolytic stability; pH 1 (HCl buffer)) | Recovery [%] (pH) (Hydrolytic stability; [7]) | Recovery [%] (pH) (Hydrolytic stability; pH 10 (sodium borate buffer)) | F max (h/r/m)-LMs [%] ([1]; listed as C00021) | F max (h/r/m)-LMs [%] [2] [%] | F max (h/r/m)-LMs [%] [3] [%] | F max rHep [%] [4] [%] | Papp A→B [5] [×10⁻⁶ cm/s] | efflux ratio [5] | chromatographic logD [6] | F max (h/r/m)-LMs [%] [1] [%] | hydrolytic stability (in words) (Hydrolytic stability; after 24 hours with stirring at pH 1, 7 and 10) | F max (h/r/m)-LMs [%] ([1]; listed as C00015)
1 | O=S(=Nc1cccc(F)c1)(c1ccccc1)N1CCCCC1 (centres unmarked) [2 bc] | 100 (1) 100 (7) 100 (10) % | 100 (1) 100 (7) 100 (10) % | 100 (1) 100 (7) 100 (10) % | 8.3 | 0.5 | 16 | 2.1 | 25.2 | 0.45 | 4.3 |  |  | 
2 | CN=S(=O)(c1ccccc1)N1CCCCC1 (centres unmarked) [2 cm] | 100 (1) 100 (7) 100 (10) % | 100 (1) 100 (7) 100 (10) % | 100 (1) 100 (7) 100 (10) % |  | 18 | 47 | 19 | 40.4 | 0.57 | 2.4 | 84 |  | 
3 | O=S(=NC(F)(F)F)(c1ccccc1)N1CCCCC1 (centres unmarked) [2 cs, 1‐[S‐Phenyl‐N‐(trifluoromethyl)sulfonimidoyl]piperidine] | 56% | 100% | 91% |  | 10 | 9.3 | 6.8 | 19.2 | 0.7 | 3.7 | 19 | signs of hydrolysis at pH 1 and 10 | 
4 | CS(=O)(=O)N=S(=O)(c1ccccc1)N1CCCCC1 (centres unmarked) [2 ea, N‐[Oxo(phenyl)(piperidin‐1‐yl)‐λ^6‐sulfanylidene]methanesulfonamide] | 100 (1) 100 (7) 100 (10) % | 100 (1) 100 (7) 100 (10) % | 100 (1) 100 (7) 100 (10) % |  | 33 | 83 | 20 | 36.3 | 0.67 | 2 |  |  | 100
